SMILES strings stand for the structures.

For data set [1], the system named is MT4. The experiment in a line: Concentration required to reduce the viability of mock infected cells by 50%. It counts as functional. The conditions noted are these: Homo sapiens. A digest of the protocol: (§1)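 MT-4 cells were infected with HIV-1 (III_B) or HIV-2 (ROD) at MOI 0.01 (100 CCID₅₀), or mock-infected, run in parallel. Cells were exposed to various compound concentrations and grown 5 days, then viable cells were counted by MTT colorimetry. EC₅₀ protects 50% of infected cells from cytopathicity; CC₅₀ cuts mock-infected viability by 50%. Values are averages of several experiments.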

Data set [2] has as its system Human immunodeficiency virus 1. Kind of data set: Effective concentration against HIV-1(IIIB) replication in MT-4 cells. The format is functional, organism-based. The conditions noted are these: Human immunodeficiency virus 1, MT4. A digest of the protocol:
as §1

Data set [3] concerns Human immunodeficiency virus 2. Kind of data set: Effective concentration against HIV-2(ROD) replication in MT-4 cells. It counts as functional, organism-based. The conditions noted are these: Human immunodeficiency virus 2, MT4. The essentials:
as §1

Data set [4] in a line: pKa was reported. The format is physicochemical. The essentials: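 Potentiometric titration: a 0.1 mM aqueous solution with 4 equiv HClO₄ at 25 °C, I = 0.1 M (NaClO₄), was titrated with 0.1 M NaOH. The electrode was calibrated with pH 4.00 and 7.00 buffers. UV spectra (400–200 nm, 1 cm path) were also taken at 0.17 mM across pH 1–7, with pH set by HClO₄ in 0.1 M NaClO₄.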

Consider `c1ccc(-c2cc(CN3CCCNCCNCCCNCC3)cc(CN3CCCNCCNCCCNCC3)c2)cc1`, for which, in data set [1], the CC50 was > 198000 nM.

Turning to `c1cc(CN2CCCNCCNCCCNCC2)cc(CN2CCCNCCNCCCNCC2)n1`, it took 17000 nM to reach half-maximal cytotoxicity in data set [1] (CC50). Besides, the 50% effective concentration (EC50) in data set [2] and in data set [3] was 16400 nM in each case.

For `c1nc(CN2CCCNCCNCCCNCC2)cnc1CN1CCCNCCNCCCNCC1`, the half-maximal cytotoxic concentration (CC50) in data set [1] is > 203000 nM. Besides, the EC50 was found to be 139000 nM in data set [2] and 106000 nM in data set [3].

On to `Oc1cccnc1C1CCNCCNCCCNCCN1` (centres undefined), for which the pKa in data set [4] came out at 3.6.

Turning to `c1cc(CN2CCCNCCNCCCNCC2)ncc1CN1CCCNCCNCCCNCC1`, in data set [1], it took 18000 nM to reach half-maximal cytotoxicity (CC50). Besides, the concentration for a half-maximal effect (EC50) in data set [2] is 908 nM; in data set [3], 2190 nM.

Consider `c1cc(CN2CCCNCCNCCCNCC2)cc(CN2CCCNCCNCCCNCC2)c1`, for which the CC50 in data set [1] is > 421000 nM.

For `c1cc(CN2CCCNCCNCCCNCC2)nc(CN2CCCNCCNCCCNCC2)c1`, the CC50 in data set [1] is > 409000 nM. The half-maximal effective concentration (EC50) in data set [2] was found to be 24.5 nM; in data set [3] it was 65.4 nM.

In the case of `c1cc(CN2CCCNCCNCCCNCC2)ccc1CN1CCCNCCNCCCNCC1` [PLERIXAFOR], the half-maximal cytotoxic concentration (CC50) in data set [1] is > 421000 nM. In addition, the concentration giving a half-maximal response (EC50) in data set [3] came out at 5.9 nM.

Consider `O=C(O)c1cc(CN2CCCNCCNCCCNCC2)ccc1CN1CCCNCCNCCCNCC1`, for which, in data set [1], the 50% cytotoxic concentration (CC50) is > 200000 nM. For the same molecule, the EC50 in data set [2] and in data set [3] was > 200000 nM in each case.

Turning to `Nc1cc(CN2CCCNCCNCCCNCC2)ccc1CN1CCCNCCNCCCNCC1`, the CC50 in data set [1] is > 179000 nM. Moreover, the EC50 in data set [2] was 187 nM; in data set [3], 93.4 nM.

For `c1ccc(C2CCNCCNCCCNCCN2)nc1` (centres undefined), in data set [4], the pKa was < 3.

In the case of `c1ccc2c(CN3CCCNCCNCCCNCC3)cc(CN3CCCNCCNCCCNCC3)nc2c1`, the CC50 in data set [1] is > 419000 nM. Besides, the EC50 is 3770 nM in data set [2] and 4270 nM in data set [3].

Turning to `Nc1cc(CN2CCCNCCNCCCNCC2)cc(CN2CCCNCCNCCCNCC2)c1`, the 50% cytotoxic concentration (CC50) in data set [1] was > 194000 nM. Further, the results for the EC50 in data set [2] and in data set [3] were 46.8 nM and 39 nM, respectively.

For `c1ncc(CN2CCCNCCNCCCNCC2)cc1CN1CCCNCCNCCCNCC1`, the CC50 in data set [1] is > 395000 nM. Also, the values for the concentration for a half-maximal effect (EC50) in data set [2] and in data set [3] were 31.6 nM and 71 nM, respectively.

On to `c1ccc(-c2cc(CN3CCCNCCNCCCNCC3)cc(CN3CCCNCCNCCCNCC3)n2)cc1`, for which the CC50 in data set [1] was > 203000 nM. In addition, the EC50 in data set [2] worked out at 39.8 nM; in data set [3] it was 20 nM.

In the case of `O=C(O)c1cc(CN2CCCNCCNCCCNCC2)cc(CN2CCCNCCNCCCNCC2)c1`, the CC50 in data set [1] is > 200000 nM. Further, the EC50 in data set [2] and in data set [3] was > 203000 nM throughout.

The molecule `c1ccc2c(CN3CCCNCCNCCCNCC3)cc(CN3CCCNCCNCCCNCC3)cc2c1` gave a 50% cytotoxic concentration (CC50) in data set [1] of 207000 nM. For the same molecule, the EC50 in data set [2] came to 157 nM; in data set [3] it was 78.6 nM.

As to `COC(=O)c1cc(CN2CCCNCCNCCCNCC2)ccc1CN1CCCNCCNCCCNCC1`, in data set [1], the CC50 was > 198000 nM. For the same molecule, the EC50 was determined as 682 nM in data set [2] and 590 nM in data set [3].

As to `c1ncc(CN2CCCNCCNCCCNCC2)nc1CN1CCCNCCNCCCNCC1`, the cytotoxic concentration (CC50) in data set [1] is > 203000 nM. Further, the EC50 in data set [2] came to 26.1 nM; in data set [3], 17.4 nM.

The molecule `c1ccc(CCC2CNCCNCCCNCCNC2)nc1` had a pKa in data set [4] of 5.32.

Usually CC50 stands for the concentration at which the toxic effect on the cells reaches its halfway point. A high value points to better tolerance by the cells. The EC50 is the midpoint of the concentration-response curve. Lower therefore signals greater potency. By pKa is commonly meant the negative logarithm of the acid dissociation constant.

The record behind these values is ChEMBL document CHEMBL1129236, “Synthesis and structure-activity relationships of phenylenebis(methylene)-linked bis-tetraazamacrocycles that inhibit human immunodeficiency virus replication. 2. Effect of heteroaromatic linkers on the activity of bicyclams” (J Med Chem, 1996).
